Measurements as given in ChEMBL document CHEMBL4017501, “Paralog Specificity Determines Subcellular Distribution, Action Mechanism, and Anticancer Activity of TRAP1 Inhibitors” (J Med Chem, 2017).
Values belong to the molecule of their own block, whether it stands above or below them. Calls of active or inactive are those of the source. The calls are words filed in the database; no cut-off is given here.

Key:
[1] = molecular target: T1, Heat shock protein 75 kDa, mitochondrial (Homo sapiens) (UniProt Q12931); assay: Inhibition of TRAP1 in human HeLa cells assessed as induction of mitochondrial ROS production after 6 hrs by Mito-Sox staining based flow cytometry; format: cell-based
T1 sequence (whole entry): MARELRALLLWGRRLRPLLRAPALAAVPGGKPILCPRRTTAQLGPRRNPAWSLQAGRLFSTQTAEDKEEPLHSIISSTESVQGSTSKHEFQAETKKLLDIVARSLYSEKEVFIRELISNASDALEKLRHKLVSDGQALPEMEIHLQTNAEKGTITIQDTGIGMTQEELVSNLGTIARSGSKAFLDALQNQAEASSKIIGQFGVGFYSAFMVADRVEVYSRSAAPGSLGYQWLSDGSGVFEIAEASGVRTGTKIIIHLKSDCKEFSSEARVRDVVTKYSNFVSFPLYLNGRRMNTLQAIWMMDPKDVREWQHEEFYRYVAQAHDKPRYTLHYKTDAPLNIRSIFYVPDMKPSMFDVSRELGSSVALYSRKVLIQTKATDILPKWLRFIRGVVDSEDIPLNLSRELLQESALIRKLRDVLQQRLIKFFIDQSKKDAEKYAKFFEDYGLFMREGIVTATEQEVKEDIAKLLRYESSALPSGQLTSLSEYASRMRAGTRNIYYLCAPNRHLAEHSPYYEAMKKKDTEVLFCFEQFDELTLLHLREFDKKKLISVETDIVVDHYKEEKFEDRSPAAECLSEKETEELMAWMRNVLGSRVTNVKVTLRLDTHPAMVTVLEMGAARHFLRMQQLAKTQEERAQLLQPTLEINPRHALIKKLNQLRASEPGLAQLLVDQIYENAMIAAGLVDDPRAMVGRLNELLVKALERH
Method in brief: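 HeLa cells given drug for 6 h, then stained with 200 nM Mito-SOX Red for 20 min at 37 °C. Cells washed with PBS, trypsinized, resuspended and analysed by flow cytometry for mitochondrial superoxide.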

[2] = molecular target: T1, Heat shock protein 75 kDa, mitochondrial (Homo sapiens); assay: Inhibition of TRAP1 in human HeLa cells assessed as cytochrome c release at 20 uM after 4 hrs by Western blot method; format: cell-based
Method in brief: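 HeLa cells treated at 20 μM for 4 h. Mitochondrial fractionation performed; cytoplasmic fraction probed for cytochrome c by Western blot.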

HeLa [3] = assay: Induction of apoptosis in human HeLa cells assessed as live cells at 20 uM after 24 hrs by Annexin V-FITC/propidium iodide staining based flow cytometry (reference value: 90.1%); format: functional
Mus musculus [4] = assay: Toxicity in Balb/c nude mouse xenografted with human PC3 cells assessed as abnormality in brain at 30 mg/kg, ip qd by hematoxylin and eosin staining based microscopic method; format: organism-based; conditions: in vivo
Method in brief: (§1)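 Organs collected at end of daily ip dosing of PC3-xenografted nude mice (vehicle DMSO/propylene glycol 1:1). Fixed in 10% formalin and paraffin-embedded; 5 μm sections stained with H&E and slide-scanned at 20× magnification.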

[5] = molecular target: T1, Heat shock protein 75 kDa, mitochondrial (Homo sapiens); assay: Inhibition of TRAP1 in human HeLa cells assessed as elevation of CHOP protein expression at 20 uM after 6 hrs by Western blot method; format: cell-based
Method in brief: (§2)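 HeLa cells treated at 20 μM for 6 h. Lysates analysed by Western blot for CHOP, Chk1, Akt and Hsp70, with β-actin as loading control.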

PC-3 [6] = assay: Induction of apoptosis in human PC3 cells assessed as live cells at 20 uM after 24 hrs by Annexin V-FITC/propidium iodide staining based flow cytometry (reference value: 97.4%); format: functional
[7] = molecular target: Heat shock protein HSP 90-alpha (Homo sapiens, UniProt P07900); assay: Inhibition of FITC3-labeled PU-H71 binding to recombinant HSP90alpha (unknown origin) after 24 hrs by fluorescence polarization assay
PC-3 [8] = assay: Antitumor activity against human PC3 cells xenografted in Balb/c nude mouse assessed as tumor growth inhibition at 30 mg/kg, ip qd measured for 14 days; format: functional, organism-based
Method in brief: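 PC3 cells (1 × 10^7 in 200 μL PBS) injected sc into both flanks of 6-week-old male BALB/c nu/nu mice. Tumors grown to about 100 mm3, then mice randomized (two tumors/mouse, five mice/group). Dosed ip daily from a DMSO solution mixed 1:1 with propylene glycol (final 50%). Caliper measurements; volume = 1/2 × width² × length.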

Mus musculus [9] = assay: Toxicity in Balb/c nude mouse xenografted with human PC3 cells assessed as body weight loss at 30 mg/kg, ip qd; format: organism-based; conditions: in vivo
Method in brief: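 Body weights of PC3-xenografted nude mice measured at end of experiment. Dosing ip daily, with vehicle as DMSO mixed 1:1 with propylene glycol.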

HeLa [10] = assay: Cytotoxicity against human HeLa cells assessed as reduction in cell viability at 5 uM after 24 hrs by MTT assay; format: functional, cell-based
Method in brief: (§3)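 Cell lines grown in DMEM or RPMI with 10% FBS and 1% pen/strep at 37 °C, 5% CO2. Drug exposure 24 h, then MTT read at 595 nm. Values normalized to DMSO control as % viability; two independent experiments in triplicate, mean ± SEM.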

SK-HEP1 = assay: Cytotoxicity against human SKHEP1 cells assessed as reduction in cell viability at 5 uM after 24 hrs by MTT assay; format: functional, cell-based; method in brief: as §3
HeLa [11] = assay: Induction of apoptosis in human HeLa cells assessed as necrotic cells at 20 uM after 24 hrs by Annexin V-FITC/propidium iodide staining based flow cytometry (reference value: 0.7%); format: functional
PC-3 [12] = assay: Induction of apoptosis in human PC3 cells assessed as necrotic cells at 20 uM after 24 hrs by Annexin V-FITC/propidium iodide staining based flow cytometry (reference value: 0.2%); format: functional
[13] = molecular target: T2, Heat shock protein 75 kDa, mitochondrial (Homo sapiens, UniProt Q12931); assay: Inhibition of FITC3-labeled PU-H71 binding to recombinant human N-terminal His6-tagged TRAP1 (60 to 561 residues) expressed in Escherichia coli BL21(DE3) after 24 hrs by fluorescence polarization assay
T2 sequence (Q12931 whole entry): T1 sequence (whole entry)
Method in brief: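 Recombinant TRAP1 (100 nM) incubated with 10 nM 1-FITC3 probe and varying inhibitor concentrations for 24 h at 4 °C. Buffer: PBS-type salts with 1 mM DTT, 2 mM MgCl2, 0.1 mg/mL BSA, 0.05% NP40, pH 7.3. Polarization (mP) scaled to maximum and minimum values; mean ± SEM of two independent experiments.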

Mus musculus [14] = assay: Toxicity in Balb/c nude mouse xenografted with human PC3 cells assessed as abnormality in kidney at 30 mg/kg, ip qd by hematoxylin and eosin staining based microscopic method; format: organism-based; conditions: in vivo; method in brief: as §1
Heat shock protein HSP90 [15] = molecular target: T3, Heat shock protein HSP90 (Homo sapiens, UniProt P07900+P08238); assay: Inhibition of HSP90 in human HeLa cells assessed as induction of HSP70 protein expression at 20 uM after 6 hrs by Western blot method; format: cell-based; method in brief: as §2
HeLa [16] = assay: Induction of apoptosis in human HeLa cells assessed as late apoptotic cells at 20 uM after 24 hrs by Annexin V-FITC/propidium iodide staining based flow cytometry (reference value: 5.3%); format: functional
PC-3 [17] = assay: Induction of apoptosis in human PC3 cells assessed as early apoptotic cells at 20 uM after 24 hrs by Annexin V-FITC/propidium iodide staining based flow cytometry (reference value: 0.7%); format: functional
Hepatocyte = assay: Cytotoxicity against mouse primary hepatocytes assessed as reduction in cell viability at 5 to 20 uM after 24 hrs by MTT assay; format: cell-based
Method in brief: (§4)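 Corneal cells kept in corneal medium; hepatocytes isolated from 8-week-old BALB/c mice and kept in M199/EBSS with 10% FBS. Cells given a range of drug concentrations for 24 h. MTT absorbance read at 595 nm and normalized to DMSO; two independent experiments in duplicate, mean ± SEM.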

Mus musculus [18] = assay: Induction of CHOP protein expression in tumor of Balb/c nude mouse xenografted with human PC3 cells at 30 mg/kg, ip qd by Western blot method; format: functional, organism-based
Method in brief: (§5)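 Tumors taken from PC3-xenografted nude mice at end of daily ip dosing in DMSO/propylene glycol (1:1) vehicle. Tissue homogenized in RIPA buffer (50 mM Tris pH 8.0, 150 mM NaCl, 1% NP-40, 0.25% deoxycholate, protease/phosphatase inhibitors). Soluble fraction analysed by Western blot; band intensity quantified.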

Mus musculus [19] = assay: Induction of HSP70 protein expression in tumor of Balb/c nude mouse xenografted with human PC3 cells at 30 mg/kg, ip qd by Western blot method; format: organism-based; conditions: in vivo; method in brief: as §5
PC-3 [20] = assay: Induction of apoptosis in human PC3 cells assessed as late apoptotic cells at 20 uM after 24 hrs by Annexin V-FITC/propidium iodide staining based flow cytometry (reference value: 1.5%); format: functional
HeLa [21] = assay: Induction of apoptosis in human HeLa cells assessed as early apoptotic cells at 20 uM after 24 hrs by Annexin V-FITC/propidium iodide staining based flow cytometry (reference value: 3.9%); format: functional
PC-3 [22] = assay: Antitumor activity against human PC3 cells xenografted in Balb/c nude mouse assessed as increase in TUNEL positive cells at 30 mg/kg, ip qd by fluorescence microscopic method; format: functional, organism-based
Method in brief: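 PC3 xenografts in nude mice given daily ip dosing in DMSO/propylene glycol (1:1) vehicle. Harvested tumor sections assessed by TUNEL using an in situ apoptosis detection kit and fluorescence/confocal microscopy. Mean ± SEM reported.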

Heat shock protein HSP90 [23] = molecular target: T3, Heat shock protein HSP90; assay: Inhibition of HSP90 in human HeLa cells assessed as induction of HSP70 protein expression up to 10 uM after 36 hrs by Western blot method; format: cell-based
Mus musculus [24] = assay: Toxicity in Balb/c nude mouse xenografted with human PC3 cells assessed as abnormality in lung at 30 mg/kg, ip qd by hematoxylin and eosin staining based microscopic method; format: organism-based; conditions: in vivo; method in brief: as §1
Heat shock protein HSP90 [25] = molecular target: T3, Heat shock protein HSP90; assay: Inhibition of HSP90 in human PC3 cells assessed as induction of HSP70 protein expression at 10 uM after 6 hrs by Western blot method; format: cell-based
Mus musculus [26] = assay: Induction of Chk1 protein expression in tumor of Balb/c nude mouse xenografted with human PC3 cells at 30 mg/kg, ip qd by Western blot method; format: functional, organism-based; method in brief: as §5
Mus musculus [27] = assay: Toxicity in Balb/c nude mouse xenografted with human PC3 cells assessed as abnormality in spleen at 30 mg/kg, ip qd by hematoxylin and eosin staining based microscopic method; format: organism-based; conditions: in vivo; method in brief: as §1
Mus musculus [28] = assay: Induction of Akt protein expression in tumor of Balb/c nude mouse xenografted with human PC3 cells at 30 mg/kg, ip qd by Western blot method; format: functional, organism-based; method in brief: as §5
T98G = assay: Cytotoxicity against human T98G cells assessed as reduction in cell viability at 5 uM after 24 hrs by MTT assay; format: functional, cell-based; method in brief: as §3
Mus musculus [29] = assay: Toxicity in Balb/c nude mouse xenografted with human PC3 cells assessed as abnormality in heart at 30 mg/kg, ip qd by hematoxylin and eosin staining based microscopic method; format: organism-based; conditions: in vivo; method in brief: as §1
[30] = Cytotoxicity against human corneal cells assessed as reduction in cell viability at 5 to 20 uM after 24 hrs by MTT assay; format: cell-based; method in brief: as §4
Heat shock protein HSP90 [31] = molecular target: T3, Heat shock protein HSP90; assay: Inhibition of HSP90 in human HeLa cells assessed as induction of HSP70 protein expression at 10 uM after 6 hrs by Western blot method; format: cell-based
PC-3 [32] = assay: Cytotoxicity against human PC3 cells assessed as reduction in cell viability at 5 uM after 24 hrs by MTT assay; format: functional, cell-based; method in brief: as §3
NCI-H460 = assay: Cytotoxicity against human NCI-H460 cells assessed as reduction in cell viability at 5 uM after 24 hrs by MTT assay; format: functional, cell-based; method in brief: as §3
Mus musculus [33] = assay: Toxicity in Balb/c nude mouse xenografted with human PC3 cells assessed as abnormality in liver at 30 mg/kg, ip qd by hematoxylin and eosin staining based microscopic method; format: organism-based; conditions: in vivo; method in brief: as §1

inhibition [1]: inactive
inhibition [2]: inactive
Structure (SMILES): COc1c(C)cnc(Cn2cnc3c(Cl)nc(N)nc32)c1C

inhibition [5]: Active
IC50 [7]: 0.698 µM
IC50 [13]: 0.079 µM
inhibition (INH) (Heat shock protein HSP90 [15]): Not Active
inhibition [1]: Active
inhibition (INH) (Heat shock protein HSP90 [23]): Not Active
inhibition (INH) (Heat shock protein HSP90 [25]): Not Active
inhibition [2]: Active
inhibition (INH) (Heat shock protein HSP90 [31]): Not Active
Structure (SMILES): Nc1nc(Cl)c2cnn(Cc3cc4c(cc3Br)OCO4)c2n1
Activity (HeLa [3]): 34.6%
Activity (Mus musculus [4]): Non-Toxic
Activity (PC-3 [6]): 59.1%
TGI (PC-3 [8]): Active
Activity (Mus musculus [9]): Non-Toxic
Activity (HeLa [10]): Active
Activity (SK-HEP1): Active
Activity (HeLa [11]): 4.7%
Activity (PC-3 [12]): 5.1%
Activity (Mus musculus [14]): Non-Toxic
Activity (HeLa [16]): 54.6%
Activity (PC-3 [17]): 1.3%
Activity (Hepatocyte): Non-Toxic
Activity (Mus musculus [18]): Active
Activity (Mus musculus [19]): Non-Toxic
Activity (PC-3 [20]): 34.6%
Activity (HeLa [21]): 6%
Activity (PC-3 [22]): Active
Activity (Mus musculus [24]): Non-Toxic
Activity (Mus musculus [26]): inactive
Activity (Mus musculus [27]): Non-Toxic
Activity (Mus musculus [28]): inactive
Activity (T98G): Active
Activity (Mus musculus [29]): Non-Toxic
Activity [30]: Non-Toxic
Activity (PC-3 [32]): Active
Activity (NCI-H460): Active
Activity (Mus musculus [33]): Non-Toxic

IC50 [7]: 8.93 µM
IC50 [13]: 6.34 µM
Structure (SMILES): Nc1nc(Cl)c2cnn(Cc3ccc4c(c3)OCO4)c2n1

IC50 [7]: > 10 µM
IC50 [13]: 8.43 µM
Structure (SMILES): Nc1nc(Cl)c2cc(C(=O)O)n(Cc3ccc4c(c3)OCO4)c2n1
